According to ChEMBL document CHEMBL4689842, “EUbOPEN Chemogenomics Library wave 1” (2021):

System: Fibroblast
Test: Multiplex assay against human fibroblast
Type: toxicity, cell-based
Method in brief: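 Tubulin, mitochondrial-mass and membrane-permeability phenotypes are per cents of healthy-nucleus cells. Cells were gated by CellPathfinder machine learning into Hoechst high-intensity objects or normal cells, normal cells into healthy, pyknosed or fragmented nuclei, and pyknosed cells into mitotic or apoptotic. Before that, live cells stained at seeding with Hoechst33342, BioTracker Green Microtubule Cytoskeleton Dye, MitoTracker Red and Annexin V Alexa Fluor 680 were imaged on a CQ1 microscope at 37°C and 5% CO2 after compound addition.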

[1] = 12 h, 1 µM, compound concentration 1 uM, replicate 1
[2] = 12 h, 1 µM, compound concentration 1 uM, replicate 2
[3] = 12 h, 10 µM, compound concentration 10 uM, replicate 1
[4] = 12 h, 10 µM, compound concentration 10 uM, replicate 2
[5] = 24 h, 1 µM, compound concentration 1 uM, replicate 1
[6] = 24 h, 1 µM, compound concentration 1 uM, replicate 2
[7] = 24 h, 10 µM, compound concentration 10 uM, replicate 1
[8] = 24 h, 10 µM, compound concentration 10 uM, replicate 2

## O=c1[nH]c2ccccc2n1C1CCN(Cc2ccc(-c3[nH]c4cc5ncnc5cc4nc3-c3ccccc3)cc2)CC1
[1]
  Population Apoptotic (%): 66%
  Population Fragmented Nuclei (%): 45%
  Population Healthy Nuclei (%): 43%
  Population Hoechst High Intensity Objects (%): 17%
  Population Membrane Permeable-Phenotype (%): 6%
  Population Mitochondria Different-Phenotype (%): 3%
  Population Mitotic Cells (%): 33%
  Population Normal (%): 82%
  Population Pyknosed Nuclei (%): 11%
  Population Tubulin-Different-Phenotype (%): 18%
  Total Cell Count: 251
[2]
  Population Apoptotic (%): 83%
  Population Fragmented Nuclei (%): 72%
  Population Healthy Nuclei (%): 19%
  Population Hoechst High Intensity Objects (%): 31%
  Population Membrane Permeable-Phenotype (%): 15%
  Population Mitochondria Different-Phenotype (%): 0%
  Population Mitotic Cells (%): 16%
  Population Normal (%): 68%
  Population Pyknosed Nuclei (%): 8%
  Population Tubulin-Different-Phenotype (%): 23%
  Total Cell Count: 99
[3]
  Population Apoptotic (%): 67%
  Population Fragmented Nuclei (%): 50%
  Population Healthy Nuclei (%): 37%
  Population Hoechst High Intensity Objects (%): 55%
  Population Membrane Permeable-Phenotype (%): 33%
  Population Mitochondria Different-Phenotype (%): 4%
  Population Mitotic Cells (%): 32%
  Population Normal (%): 44%
  Population Tubulin-Different-Phenotype (%): 87%
  Total Cell Count: 524
[4]
  Population Apoptotic (%): 70%
  Population Fragmented Nuclei (%): 46%
  Population Healthy Nuclei (%): 40%
  Population Hoechst High Intensity Objects (%): 48%
  Population Membrane Permeable-Phenotype (%): 27%
  Population Mitochondria Different-Phenotype (%): 12%
  Population Mitotic Cells (%): 30%
  Population Normal (%): 51%
  Population Pyknosed Nuclei (%): 12%
  Population Tubulin-Different-Phenotype (%): 72%
  Total Cell Count: 158
[5]
  Population Apoptotic (%): 45%
  Population Fragmented Nuclei (%): 43%
  Population Healthy Nuclei (%): 40%
  Population Hoechst High Intensity Objects (%): 20%
  Population Membrane Permeable-Phenotype (%): 8%
  Population Mitochondria Different-Phenotype (%): 5%
  Population Mitotic Cells (%): 54%
  Population Normal (%): 79%
  Population Pyknosed Nuclei (%): 15%
  Population Tubulin-Different-Phenotype (%): 16%
  Total Cell Count: 268
[6]
  Population Apoptotic (%): 62%
  Population Fragmented Nuclei (%): 70%
  Population Healthy Nuclei (%): 17%
  Population Hoechst High Intensity Objects (%): 31%
  Population Membrane Permeable-Phenotype (%): 0%
  Population Mitochondria Different-Phenotype (%): 27%
  Population Mitotic Cells (%): 37%
  Population Normal (%): 68%
  Population Pyknosed Nuclei (%): 12%
  Population Tubulin-Different-Phenotype (%): 36%
  Total Cell Count: 94
[7]
  Population Apoptotic (%): 70%
  Population Fragmented Nuclei (%): 44%
  Population Healthy Nuclei (%): 45%
  Population Hoechst High Intensity Objects (%): 62%
  Population Membrane Permeable-Phenotype (%): 20%
  Population Mitochondria Different-Phenotype (%): 14%
  Population Mitotic Cells (%): 29%
  Population Normal (%): 37%
  Population Pyknosed Nuclei (%): 10%
  Population Tubulin-Different-Phenotype (%): 65%
  Total Cell Count: 437
[8]
  Population Apoptotic (%): 56%
  Population Fragmented Nuclei (%): 40%
  Population Healthy Nuclei (%): 36%
  Population Hoechst High Intensity Objects (%): 51%
  Population Membrane Permeable-Phenotype (%): 24%
  Population Mitochondria Different-Phenotype (%): 28%
  Population Mitotic Cells (%): 43%
  Population Normal (%): 48%
  Population Pyknosed Nuclei (%): 23%
  Population Tubulin-Different-Phenotype (%): 40%
  Total Cell Count: 143
